The list is not random: actives were taken first. Their share in the collection is about 2.6%.
CHT inh: human CHT choline transport inhibition | Q9GZV3 | CHT-expressing cells, membrane potential dye, choline response; hits give low values | B-score at 10 µM | 310,000 tested, 0.86% active;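 active = B-score over 3 SD under the library average, and starting fluorescence ratio not unusually high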;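 note: choline stimulus applied at its EC90 after an EC20 pre-addition; B-score computed on integrated fluorescence ratio after choline addition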
CHT PAM: allosterically activates the human high affinity choline transporter; CHT-expressing cells, membrane potential dye, choline EC20; hits give high values; LV-AA mutant CHT in HEK293 cells; AID 488977; Q9GZV3; 310,000 tested, 0.49% active; B-score at 10 µM;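 active = initial fluorescence not abnormally high and integrated response B-score, plate-corrected, over 3 SD above library mean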
Rad51 HR inh: Rad51 (human) homologous recombination inhibition; AID 1385; inhibition, % at 10 µM; hRad51 DNA strand exchange, fluorescence dequenching; Q06609; 200,000 tested, 0.085% active;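 active = inhibition above 40% at the single screening dose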
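Material: human Rad51–ssDNA filaments; Probe or stimulus: labelled 47-mer dsDNA for strand exchange; Doses: single 10 µM dose; Incubation: 37 °C 15-min filament assembly, 30-min compound preincubation, 15-min exchange; Technique: FRET fluorescence dequenching, excitation 485 nm, emission 520 nm; Measure: Fluorescence-based percent inhibition, control- and blank-normalised; Benchmarks: plate control and blank wells.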
Cl transport mod: KCC2 (human) Cl- transport modulation; Q9H2X9; KCC2 cells, thallium flux FluoZin-2 fluorescence; B-score of Tl+ flux slope (higher = more flux/activation; lower = inhibition) at 10 µM; 190,000 tested, 2.2% active; AID 1456;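 active = thallium flux slope and its plate-corrected score both differing from the plate sample mean at a set confidence after two filtering rounds, in either direction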;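 note: slope of fluorescence scaled to starting intensity during 10 to 20 s after thallium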
Target sequence (Q9H2X9 whole entry, looked up): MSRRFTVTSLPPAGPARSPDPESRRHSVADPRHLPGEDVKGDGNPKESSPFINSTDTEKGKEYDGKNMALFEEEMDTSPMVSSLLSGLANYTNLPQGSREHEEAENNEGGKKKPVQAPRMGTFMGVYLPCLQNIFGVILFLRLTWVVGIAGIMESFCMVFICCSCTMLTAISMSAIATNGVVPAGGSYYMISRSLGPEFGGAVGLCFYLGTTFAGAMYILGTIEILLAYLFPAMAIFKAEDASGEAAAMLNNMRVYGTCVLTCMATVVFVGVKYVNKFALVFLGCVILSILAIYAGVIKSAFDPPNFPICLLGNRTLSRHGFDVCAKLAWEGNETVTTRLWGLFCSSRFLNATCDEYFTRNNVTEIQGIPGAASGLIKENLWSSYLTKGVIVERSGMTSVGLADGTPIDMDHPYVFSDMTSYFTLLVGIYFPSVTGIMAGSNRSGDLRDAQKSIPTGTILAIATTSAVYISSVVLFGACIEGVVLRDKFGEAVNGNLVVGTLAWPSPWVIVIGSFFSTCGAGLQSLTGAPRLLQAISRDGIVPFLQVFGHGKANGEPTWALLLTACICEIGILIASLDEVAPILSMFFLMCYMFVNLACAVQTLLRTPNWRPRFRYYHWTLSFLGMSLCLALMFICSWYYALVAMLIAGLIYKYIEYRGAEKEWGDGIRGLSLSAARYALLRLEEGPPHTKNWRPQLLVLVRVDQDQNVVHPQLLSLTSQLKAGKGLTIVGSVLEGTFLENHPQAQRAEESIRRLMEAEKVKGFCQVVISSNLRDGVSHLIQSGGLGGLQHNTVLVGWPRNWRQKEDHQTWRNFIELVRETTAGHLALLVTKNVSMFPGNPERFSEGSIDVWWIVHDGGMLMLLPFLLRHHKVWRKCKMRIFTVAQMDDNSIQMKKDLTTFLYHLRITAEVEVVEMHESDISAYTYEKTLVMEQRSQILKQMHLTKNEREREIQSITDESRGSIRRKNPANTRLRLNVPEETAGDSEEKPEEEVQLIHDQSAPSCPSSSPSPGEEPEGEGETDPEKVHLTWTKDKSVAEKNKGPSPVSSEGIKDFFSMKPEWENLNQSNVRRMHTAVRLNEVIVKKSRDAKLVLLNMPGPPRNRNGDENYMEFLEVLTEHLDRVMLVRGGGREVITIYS
CHT block conf: human CHT inhibition, confirmatory screen; 2,400 tested, 70% active; shares compounds with CHT inh; AID 493221; CHT-expressing cells, choline membrane potential dye; LV-to-AA substituted CHT, HEK293 cells; CHT activity remaining % of control (hits give low values), % at 10 µM;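 active = choline transporter activity left, mean of duplicates at 10 µM, below buffer-only control mean minus 3 SD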;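 note: depolarization triggered by choline at its EC90 following an EC20 pre-addition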
HEK293 MPD ctr: counter-screen for CHT inhibitors: effect in parental HEK293 cells; shares compounds with CHT inh; membrane potential dye, choline response; active = decrease or increase beyond buffer ±3SD; membrane potential ratio readout (active if shifted either direction beyond buffer ±3SD; no single direction) at 10 µM; 2,400 tested, 4% active; AID 493222;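 note: parental cells lack the transporter so any hit is non-specific; ratio is peak minus trough fluorescence over baseline after EC90 choline challenge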
Hits are given with their value.

Results for COC(=O)c1ccc(N2CCS(=O)(=O)CC2)cc1 ?
CHT inh: inactive; CHT PAM: inactive; Rad51 HR inh: inactive; Cl transport mod: inactive

Results for COc1ccc(-n2ccnc2SCC(=O)NO)cc1 ?
CHT inh: -5.3; CHT PAM: inactive; Rad51 HR inh: inactive; Cl transport mod: inactive; CHT block conf: inactive; HEK293 MPD ctr: inactive

Results for COc1ccc(CC(=O)Nc2nc(-c3cc(OC)ccc3OC)cs2)cc1 ?
CHT inh: inactive; CHT PAM: inactive; Rad51 HR inh: inactive; Cl transport mod: inactive

Results for Cc1nn(CC2CC2)c(=O)n1-c1cccc(Cl)c1 ?
CHT inh: -5.8; CHT PAM: inactive; Rad51 HR inh: inactive; Cl transport mod: inactive; CHT block conf: inactive; HEK293 MPD ctr: inactive

How did COC(=O)[C@@]12CCCN1[C@H](c1ccc(-c3ccc(C(C)=O)cc3)c(OC)c1)[C@H]1C(=O)N(C)C(=O)[C@H]12 do in these assays?
CHT inh: inactive; CHT PAM: inactive

Results for Cc1nnc(SC(C)C(=O)Nc2ccc(Cl)cn2)n1Cc1ccccc1 (stereo unspecified) ?
CHT inh: inactive; CHT PAM: inactive; Rad51 HR inh: inactive; Cl transport mod: inactive

Results for COC(=O)CSc1[nH]c2ccc(F)cc2c1[N+](=O)[O-] ?
CHT inh: -7.2; CHT PAM: inactive; Rad51 HR inh: inactive; Cl transport mod: inactive; CHT block conf: 15%; HEK293 MPD ctr: inactive

What do the screens show for `COC(=O)c1ccc(C(=O)N2CCCC(Nc3ccc(C(C)C)cc3)C2)nc1` (stereo unspecified)?
CHT inh: -5.2; CHT PAM: inactive; CHT block conf: 58%; HEK293 MPD ctr: inactive

How did COc1ccc(C)cc1NC(=O)C1COc2ccccc2O1 (stereo unspecified) do in these assays?
CHT inh: inactive; CHT PAM: inactive; Rad51 HR inh: inactive; Cl transport mod: inactive

Results for CC(C)CCSc1cc(NCCO)c([N+](=O)[O-])c2nonc12 ?
CHT inh: -5.8; CHT PAM: inactive; Rad51 HR inh: inactive; Cl transport mod: inactive; CHT block conf: inactive; HEK293 MPD ctr: inactive

What do the screens show for `O=[N+]([O-])c1cc(C(F)(F)F)cc([N+](=O)[O-])c1N1CCCNCC1`?
CHT inh: -8.77; CHT PAM: inactive; Rad51 HR inh: inactive; Cl transport mod: inactive; CHT block conf: 16.3%; HEK293 MPD ctr: inactive

Results for CCCCNS(=O)(=O)c1ccc(NC(=O)Cc2ccccc2[N+](=O)[O-])cc1 ?
CHT inh: -6; CHT PAM: inactive; Rad51 HR inh: inactive; Cl transport mod: inactive; CHT block conf: 43.3%; HEK293 MPD ctr: inactive

Results for O=C(Cc1ccccc1F)c1ccc(O)cc1O ?
CHT inh: -6.2; CHT PAM: inactive; Rad51 HR inh: inactive; Cl transport mod: inactive; CHT block conf: 45%; HEK293 MPD ctr: inactive

Results for Cc1sc2nc(SCC(=O)N(C)Cc3ccccc3)n(-c3ccccc3)c(=O)c2c1C ?
CHT inh: inactive; CHT PAM: inactive; Rad51 HR inh: inactive; Cl transport mod: inactive

Results for Cc1ccc(NC(=O)c2cnccn2)c(C)c1 ?
CHT inh: inactive; CHT PAM: inactive

How did COC(=O)c1cc(Sc2c(Cl)cccc2Cl)ccn1 do in these assays?
CHT inh: inactive; CHT PAM: inactive; Rad51 HR inh: inactive; Cl transport mod: inactive

How did CC(NC(N)=O)C(=O)NCC(=O)OCc1ccccc1 (stereo unspecified) do in these assays?
CHT inh: inactive; CHT PAM: inactive; Rad51 HR inh: inactive; Cl transport mod: inactive

Results for CCOc1cc(N2CCOCC2)c(OCC)cc1NC(=O)Cc1ccccc1 ?
CHT inh: -8.6; CHT PAM: inactive; Rad51 HR inh: inactive; Cl transport mod: inactive; CHT block conf: 57%; HEK293 MPD ctr: inactive

How did C#CCCOC(=O)N1C2=NC(C(=O)OC)=C(C(=O)OC)[C@@H]3Nc4ccccc4[C@]23C[C@H]1C(=O)OC do in these assays?
CHT inh: inactive; CHT PAM: inactive; Rad51 HR inh: inactive

What do the screens show for `Cn1c(=O)n(C)c2cc([N+](=O)[O-])c(N3CCN(C(=O)c4cccc(Cl)c4)CC3)cc21`?
CHT inh: inactive; CHT PAM: inactive; Rad51 HR inh: inactive; Cl transport mod: inactive

What do the screens show for `CC(=O)Nc1ccc(NC(=O)C(C)OC(=O)CCCN2C(=O)c3cccc4cccc(c34)C2=O)cc1` (stereo unspecified)?
CHT inh: inactive; CHT PAM: inactive

Screens as filed in PubChem BioAssay.
